Reference: ChEMBL document CHEMBL1127457, “Nonpeptide renin inhibitors with good intraduodenal bioavailability and efficacy in dog” (J Med Chem, 1994)

Tests used:
[1] = Oral bioavailability in dog (salt depleted); conditions: in vivo
[2] = Partition coefficient (logD6.5); conditions: octanol/water, pH 6.5
[3] = Average peak plasma concentration of compound after 10 mg/kg intraduodenal administration to Ferret
[4] = Average area under curve for the compound at 1 mg/kg dose after intravenous administration to rat; conditions: in vivo
Canis familiaris [5] = test: Mean arterial pressure response following 1 mg/kg intravenous administration to salt depleted dog; conditions: in vivo
Canis familiaris [6] = test: Mean arterial pressure response following 10 mg/kg intraduodenal administration to salt depleted dog; conditions: in vivo, other
[7] = Average area under curve for compound at 1 mg/kg dose intravenous administration to Ferret; conditions: in vivo
[8] = molecular target: Renin (Mustela putorius furo); test: Tested in vitro for its ability to inhibit the ferret plasma renin
[9] = Average area under curve at 10 mg/kg dose after intraduodenal administration to Ferret; conditions: in vivo
Renin [10] = molecular target: T1, Renin (Homo sapiens, UniProt P00797); test: Tested in vitro for its ability to inhibit the human plasma renin; assay type: cell-free
T1 sequence (P00797 whole entry): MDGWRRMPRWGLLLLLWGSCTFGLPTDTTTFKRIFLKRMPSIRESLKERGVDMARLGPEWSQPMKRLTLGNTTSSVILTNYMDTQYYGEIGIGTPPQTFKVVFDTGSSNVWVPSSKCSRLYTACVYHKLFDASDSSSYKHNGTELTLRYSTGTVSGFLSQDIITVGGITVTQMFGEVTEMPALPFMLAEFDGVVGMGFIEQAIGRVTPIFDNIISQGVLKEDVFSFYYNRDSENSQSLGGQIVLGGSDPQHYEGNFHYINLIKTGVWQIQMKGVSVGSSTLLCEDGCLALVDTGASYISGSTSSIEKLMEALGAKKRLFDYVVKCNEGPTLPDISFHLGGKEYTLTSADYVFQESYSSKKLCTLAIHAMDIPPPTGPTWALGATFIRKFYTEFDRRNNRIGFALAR
Outline: (§1)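 IC50 against renin in plasma from the named species (dog, ferret, human, rat); single determination in most cases.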

[11] = Average peak plasma concentration of compound after 10 mg/kg intraduodenal administration to rat
[12] = Average peak plasma concentration of compound at 10 mg/kg intraduodenal administration in salt depleted dog; conditions: plasma
[13] = Average peak plasma concentration of compound after 1 mg/kg intravenous administration in salt depleted dog; conditions: plasma
[14] = Oral bioavailability in ferret; conditions: in vivo
[15] = Oral bioavailability in rat; conditions: in vivo; for bioavailability: intraduodenal, 10 mg/kg
Renin (Canis familiaris) [16] = test: Tested in vitro for its ability to inhibit the dog plasma renin
[17] = Partition coefficient (logD7.4); conditions: octanol/water, pH 7.4
[18] = Average area under curve at 1 mg/kg intravenous administration to salt depleted dog; conditions: in vivo
[19] = Average area under curve for the compound at 10 mg/kg dose after intraduodenal administration to rat; conditions: in vivo
[20] = Average peak plasma concentration of compound after 1 mg/kg intravenous administration to rat
Renin [21] = molecular target: T2, Renin (Rattus norvegicus, UniProt P08424); test: (§2) Tested in vitro for its ability to inhibit the rat plasma renin; assay type: functional, cell-free; outline: as §1
T2 sequence (P08424 whole entry): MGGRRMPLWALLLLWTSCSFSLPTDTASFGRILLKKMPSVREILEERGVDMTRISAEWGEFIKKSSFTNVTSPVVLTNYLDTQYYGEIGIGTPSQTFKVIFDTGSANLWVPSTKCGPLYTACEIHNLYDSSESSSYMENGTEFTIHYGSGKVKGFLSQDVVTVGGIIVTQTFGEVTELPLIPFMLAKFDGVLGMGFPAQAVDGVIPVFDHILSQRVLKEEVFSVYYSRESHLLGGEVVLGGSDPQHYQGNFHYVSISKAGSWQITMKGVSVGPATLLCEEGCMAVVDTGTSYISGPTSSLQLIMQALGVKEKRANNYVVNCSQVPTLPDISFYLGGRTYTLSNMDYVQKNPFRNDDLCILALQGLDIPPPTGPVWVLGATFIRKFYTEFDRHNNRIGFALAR

[22] = Average peak plasma concentration of compound after 1 mg/kg intravenous administration to Ferret
[23] = Average area under curve at 10 mg/kg intraduodenal administration to salt depleted dog; conditions: in vivo
[24] = molecular target: Renin (Mustela putorius furo); test: Tested in vitro for its ability to inhibit the ferret plasma renin; remark: listed apart in the source
Renin [25] = molecular target: T2, Renin; test: as §2; assay type: cell-free; outline: as §1
Renin (Canis familiaris) [26] = test: Tested in vitro for its ability to inhibit the dog plasma renin; remark: listed apart in the source
Homo sapiens = organism: Homo sapiens; conditions: Liver, Microsome
Renin (Canis familiaris) [27] = test: Tested in vitro for its ability to inhibit the dog plasma renin; remark: listed apart in the source
[28] = molecular target: Renin (Mustela putorius furo); test: Tested in vitro for its ability to inhibit the ferret plasma renin; remark: listed apart in the source

logD [2] | Cmax ([3]; plasma) | AUC [4] | AUC [7] | AUC [9] | IC50 (Renin [10]) | Cmax ([11]; plasma) | bioavailability [14] | bioavailability [15] | logD [17] | AUC [19] | Cmax ([20]; plasma) | Cmax ([22]; plasma) | Structure (SMILES) | Rate (nM min-1 (nM of cytochrome P450)-1) (Homo sapiens) | further results
3.6 | 1180 ng/mL | 212 ng·h/mL | 668 ng·h/mL | 1350 ng·h/mL | 4.3 nM | 140 ng/mL | 20% | 6% | 3.6 | 140 ng·h/mL | 1130 ng/mL | 1830 ng/mL | CCCC[C@H](N[C@@H](Cc1ccccc1)C(=O)N1CCC(OCOC)CC1)C(=O)N[C@@H](CC1CCCCC1)[C@@H](O)C[C@H](C(=O)NCCC[N+]1([O-])CCOCC1)C(C)C |  | bioavailability [1]: < 19%; Arterial pressure (Canis familiaris [5]): 3707 % mmHg min; Arterial pressure (Canis familiaris [6]): 6881 % mmHg min; IC50 [8]: 420 nM; Cmax [12]: 420 ng/mL; Cmax [13]: > 5530 ng/mL; IC50 (Renin (Canis familiaris) [16]): 19 nM; AUC [18]: > 732 ng·h/mL; IC50 (Renin [21]): 6400 nM; AUC [23]: 1430 ng·h/mL
 |  |  |  |  |  |  |  |  |  |  |  |  | CCCC[C@H](N[C@@H](Cc1ccccc1)C(=O)N1CCC(OCOC)CC1)C(=O)N[C@@H](CC1CCCCC1)[C@@H](O)C[C@H](C(=O)NCCCn1ccnc1)C(C)C |  | IC50 [24]: 330 nM; IC50 (Renin [25]): 7300 nM; IC50 (Renin (Canis familiaris) [26]): 24 nM
3.3 |  |  |  |  |  |  |  |  |  |  |  |  | CCCC[C@H](O[C@@H](Cc1ccccc1)C(=O)N1CCC(OCOC)CC1)C(=O)N[C@@H](CC1CCCCC1)[C@@H](O)C[C@H](C(=O)NCCCN1CCOCC1)C(C)C | 4.26 | 
> 5 | 5500 ng/mL | 340 ng·h/mL | 2750 ng·h/mL | 8220 ng·h/mL | 13 nM | > 480 ng/mL | 29% | > 25% | > 5 | > 850 ng·h/mL | 1310 ng/mL | 3900 ng/mL | CCCC[C@H](N[C@@H](Cc1ccccc1)C(=O)N1CCC(OCOC)CC1)C(=O)N[C@@H](CC1CCCCC1)[C@@H](O)C[C@H](C(=O)NCCN1CCCC1)C(C)C |  | 
> 5 |  | 1540 ng·h/mL |  |  | 14 nM |  |  | 7% | > 5 | 1100 ng·h/mL |  |  | CCCC[C@H](N[C@@H](Cc1ccccc1)C(=O)N1CCC(OCOC)CC1)C(=O)N[C@@H](CC1CCCCC1)[C@@H](O)C[C@H](C(=O)NCc1ccccc1)C(C)C |  | Cmax ([11]; in vivo): 930 ng/mL; Cmax ([20]; in vivo): 1660 ng/mL
> 5 |  | 228 ng·h/mL | 827 ng·h/mL | > 8170 ng·h/mL |  |  | > 98% |  | > 5 | 3670 ng·h/mL |  |  | CCCC[C@H](N[C@@H](Cc1ccccc1)C(=O)N1CCC(OCOC)CC1)C(=O)N[C@@H](CC1CCCCC1)[C@@H](O)C[C@H](C(=O)NCc1cccnc1)C(C)C | 2.27 | Cmax ([3]; in vivo): > 4920 ng/mL; Cmax ([11]; in vivo): 2320 ng/mL; F ([15]; po): 160%; Cmax ([20]; in vivo): 560 ng/mL; Cmax ([22]; in vivo): 3480 ng/mL
> 5 | 11500 ng/mL | 215 ng·h/mL | 2630 ng·h/mL | 16600 ng·h/mL | 9.1 nM | 600 ng/mL | 63% | 35% | > 5 | 763 ng·h/mL | 340 ng/mL | 2980 ng/mL | CCCC[C@H](N[C@@H](Cc1ccccc1)C(=O)N1CCC(OCOC)CC1)C(=O)N[C@@H](CC1CCCCC1)[C@@H](O)C[C@H](C(=O)NCC(C)(C)N1CCOCC1)C(C)C | 4.32 | bioavailability [1]: 37%; IC50 (Renin (Canis familiaris) [27]): 14 nM; Arterial pressure (Canis familiaris [5]): 7589 % mmHg min; IC50 [28]: 120 nM; Arterial pressure (Canis familiaris [6]): 8525 % mmHg min; IC50 (Renin [25]): 2100 nM; Cmax [12]: 1600 ng/mL; Cmax [13]: 7560 ng/mL; AUC [18]: 1840 ng·h/mL; AUC [23]: 6970 ng·h/mL
